According to ChEMBL document CHEMBL1137035, “New DNA binding ligands as a model of chromomycin A3” (Bioorg Med Chem Lett, 2004):

What was measured:
Format in all cases: nucleic-acid assay
[1] = tested on: Nucleic Acid; assay: Inhibitory concentration required to displace DNA-bound ethidium bromide molecules bound to CT12 (5''-CGTAGCGCTACG)2; NI denotes no inhibition
Method in brief: (§1)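 Ethidium bromide displacement at 25 °C: duplex DNA (1 μM) and ethidium bromide (1 μM) in 20 mM Tris–HCl, pH 8.0, containing 1 mM MgCl2. Ligand titrated from 0 to 10 μM. Fluorescence read at λex 546 nm, λem 590 nm. IC50 is the concentration displacing 50% of DNA-bound ethidium, expressed as the dimer complex except for Hoechst 33258.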

[2] = tested on: Nucleic Acid; assay: Inhibitory concentration required to displace DNA-bound ethidium bromide molecules bound to CA12 (5''-CGCGAATTCGCG)2; NI denotes no inhibition; method in brief: as §1
[3] = tested on: Nucleic Acid; assay: Inhibitory concentration required to displace DNA-bound ethidium bromide molecules bound to CT12 (5''-CGTAGCGCTACG)2; method in brief: as §1
[4] = tested on: Nucleic Acid; assay: Inhibitory concentration required to displace DNA-bound ethidium bromide molecules bound to CA12 (5''-CGCGAATTCGCG)2; method in brief: as §1
[5] = tested on: Nucleic Acid; assay: Inhibitory concentration required to displace one of two DNA-bound ethidium bromide molecules bound to CT12 (5''-CGTAGCGCTACG)2
Method in brief: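 Ethidium bromide displacement at 25 °C. CT12 duplex (1 μM) and ethidium bromide (1 μM) in 20 mM Tris–HCl, pH 8.0, with 1 mM MgCl2. Ligand titrated from 0 to 10 μM. Fluorescence read at λex 546 nm, λem 590 nm. IC50 is the concentration that displaces 50% of DNA-bound ethidium, expressed as dimer complex.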

| SMILES | IC50 [1] | IC50 [2] | IC50 [3] [nM] | IC50 [4] [nM] | IC50 [5] [nM] |
| --- | --- | --- | --- | --- | --- |
| C[C@H]1CC(=O)c2c(cc3cc(O)cc(O)c3c2O)C1 | Not Active | Not Active | – | – | – |
| CCCCCC[C@@H]1C(=O)c2c(cc3cc(O)cc(O)c3c2O)C[C@H]1C | – | – | 3000 | 3000 | – |
| CCCCCC(O)C1C(=O)c2c(cc3cc(O)cc(O)c3c2O)C[C@H]1C (stereo partly specified) | – | – | 6500 | 4500 | – |
| CO[C@@H]1[C@H](O)C[C@@H](O[C@@H]2C[C@H](Oc3cc4cc5c(c(O)c4c(O)c3C)C(=O)[C@@H](O[C@H]3C[C@@H](O[C@H]4C[C@@H](O[C@H]6C[C@](C)(O)[C@@H](OC(C)=O)[C@H](C)O6)[C@H](O)[C@@H](C)O4)[C@H](O)[C@@H](C)O3)[C@H]([C@H](OC)C(=O)[C@@H](O)[C@@H](C)O)C5)O[C@H](C)[C@@H]2OC(C)=O)O[C@@H]1C [CHROMOMYCIN A3] | – | – | – | 9000 | 3000 |
| CN1CCN(c2ccc3[nH]c(-c4ccc5[nH]c(-c6ccc(O)cc6)nc5c4)nc3c2)CC1 [HOECHST 33258] | – | – | > 20000 | 1000 | – |

More lines, main results first:

| IC50 [1] | IC50 [2] | IC50 [3] [nM] | IC50 [4] [nM] | SMILES | IC50 [5] [nM] |
| --- | --- | --- | --- | --- | --- |
| – | – | 2500 | 2500 | CCCCC/C=C1/C(=O)c2c(cc3cc(O)cc(O)c3c2O)C[C@H]1C | – |
| – | – | 3000 | 2500 | CCCCCC[C@H]1C(=O)c2c(cc3cc(O)cc(O)c3c2O)C[C@H]1C | – |
| – | – | 3500 | 3000 | CCCCCCC1C(=O)c2c(cc3cc(O)cc(O)c3c2O)C[C@H]1C (stereo partly specified) | – |
